TRPC4 PAM = allosterically enhances the mouse TRPC4 cation channel | Q9QUQ5 | HEK293 TRPC4beta/mu-opioid, DAMGO EC20, Fluo-4 Ca2+ flux; active compounds read high | B-score at 10 µM | 310,000 compounds, 0.42% hits;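 active = B-score of calcium response area above 5 SD of library B-scores, with initial fluorescence ratio within 5 SD of library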;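 also: B-score of integrated fluorescence ratio over time as area under calcium response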
TRPC6 inhibitor = inhibitors of mouse TRPC6 channel; Q61143; HEK293-TRPC6, membrane potential dye, ACh-evoked depolarization; active compounds read low; B-score at 10 µM; 310,000 compounds, 1.1% hits; AID 2553;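 active = B-score under library mean minus 3 SD, initial fluorescence not abnormally high, positive integrated signal ratio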;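 also: B-score derived from integrated fluorescence ratio over the kinetic read; more negative B-score means stronger inhibition of depolarization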
TRPC4 agonist = activators of mouse TRPC4 channel | 310,000 compounds, 0.49% hits | Q9QUQ5 | AID 2237 | HEK293 TRPC4beta/mu-opioid, Fluo4 calcium fluorescence; active compounds read high | B-score at 10 µM;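 active = B-score above 5 SD of library B-scores, and initial fluorescence ratio not above library mean plus 5 SD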;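 also: positive B-score marks a calcium rise read as TRPC4 activation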
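Incubation: 45 min room-temperature Fluo4 loading, 110 s read / System: HEK293 cells stably co-expressing mouse TRPC4beta and mu-opioid receptor / Signal: Fluo4 fluorescence, kinetic / Control set: buffer (low) and maximal DAMGO (high) / Measure: integrated baseline-normalised fluorescence ratio, converted to per-well B score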
TRPC6 activator = activates the mouse TRPC6 cation channel. Q61143. HEK293-TRPC6 membrane potential dye fluorescence; active compounds read high. B-score at 10 µM. 310,000 compounds, 0.13% hits. AID 2550;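 active = B-score of the integrated fluorescence ratio above library mean plus 3 SD, and starting fluorescence ratio within library mean plus 5 SD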;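 also: higher score means more depolarization so channel activation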
DSG3 Ab inh = blocks pemphigus antibody binding to human desmoglein-3; P32926; DSG3-coupled beads, scFv-anti-DSG3-GFP binding, flow cytometry; active compounds read low; binding (percent of control), % at 10 µM; 310,000 compounds, 0.48% hits;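 active = binding more than 3 SD below its plate's average and above zero; inconclusive = below that plate limit but binding exactly zero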;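 also: hits lower antibody fragment binding to DSG3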
Target sequence (P32926 whole entry, looked up, the tested form may be a part): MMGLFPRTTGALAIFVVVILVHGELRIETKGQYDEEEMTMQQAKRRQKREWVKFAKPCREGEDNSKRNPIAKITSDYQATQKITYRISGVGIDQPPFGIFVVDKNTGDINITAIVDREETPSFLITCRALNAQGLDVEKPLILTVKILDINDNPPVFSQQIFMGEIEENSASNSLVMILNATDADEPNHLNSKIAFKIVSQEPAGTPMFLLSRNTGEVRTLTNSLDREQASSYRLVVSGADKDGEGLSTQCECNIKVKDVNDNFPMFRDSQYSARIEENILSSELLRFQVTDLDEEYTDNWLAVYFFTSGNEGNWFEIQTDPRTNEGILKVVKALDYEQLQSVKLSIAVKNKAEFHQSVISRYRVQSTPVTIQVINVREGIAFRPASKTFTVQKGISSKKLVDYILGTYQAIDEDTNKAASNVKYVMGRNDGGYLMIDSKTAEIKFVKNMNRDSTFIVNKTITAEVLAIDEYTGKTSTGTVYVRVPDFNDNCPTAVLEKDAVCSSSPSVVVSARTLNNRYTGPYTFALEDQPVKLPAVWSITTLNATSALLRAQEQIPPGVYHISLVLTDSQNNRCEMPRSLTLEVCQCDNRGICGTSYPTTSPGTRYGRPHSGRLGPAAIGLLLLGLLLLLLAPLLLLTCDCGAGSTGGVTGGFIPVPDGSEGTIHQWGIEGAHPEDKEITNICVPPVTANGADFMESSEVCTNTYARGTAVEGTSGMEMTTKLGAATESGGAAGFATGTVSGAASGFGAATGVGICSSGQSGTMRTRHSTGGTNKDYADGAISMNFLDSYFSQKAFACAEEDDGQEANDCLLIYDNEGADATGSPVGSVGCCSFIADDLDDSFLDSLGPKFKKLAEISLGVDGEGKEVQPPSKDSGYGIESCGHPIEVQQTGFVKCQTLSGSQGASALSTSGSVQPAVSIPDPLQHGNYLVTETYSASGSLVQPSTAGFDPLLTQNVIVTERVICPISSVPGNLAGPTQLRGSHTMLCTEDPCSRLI
TRPC4 inh = TRPC4 (mouse) channel inhibition; Q9QUQ5; HEK293 TRPC4beta/mu-opioid, DAMGO-evoked Fluo4 calcium flux; active compounds read low; B-score at 10 µM; 300,000 compounds, 0.39% hits; AID 2247;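 active = B-score over 3 SD under the library average, no early fluorescence shift, positive overall ratio signal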
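Assay system: HEK293 cells with stable TRPC4beta plus mu-opioid receptor expression; Probe or stimulus: DAMGO in two steps, submaximal then maximal; Dosing: single-point compound dosing; Measured by: Fluo4 calcium-dye fluorescence, kinetic read; Read-out basis: B score from integrated Fluo4 fluorescence ratio.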
TRPC4 sel inh 2 = second check of whether TRPC6 inhibitors also affect mouse TRPC4. inhibition, % at 10 µM. 920 compounds, 42% hits. HEK293 TRPC4/MOR, membrane potential dye fluorescence; channel activated by saturating DAMGO dose. AID 2776. shares compounds with TRPC6 inhibitor;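 active = compounds whose fluorescence signal differed from control wells by over 3 SD, either direction, in both duplicate plates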
TRPC4 spec = selectivity of TRPC6 inhibitors: effect on mouse TRPC4; activity change, negative = inhibition, % at 10 µM; shares compounds with TRPC6 inhibitor; AID 2777; HEK293 TRPC4/mu-opioid, membrane potential fluorescence; 920 compounds, 61% hits;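 active = rise or fall in signal beyond 3 SD of buffer-only wells in both replicate plates, either sign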;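 also: integrated kinetic ratio of fluorescence range over baseline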
HEK293 MPD ctr 2-1 = second check of TRPC6 inhibitor effects in parental HEK293 cells; shares compounds with TRPC6 inhibitor; parental HEK293 membrane potential dye fluorescence; maximal acetylcholine challenge after compound addition; signal change vs control, % at 10 µM; 920 compounds, 31% hits; AID 2779;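 active = membrane potential signal moving either way by over 3 SD of the maximum-effect control, in both duplicate plates, meaning non-specific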
HEK293 MPD ctr-1 = parental HEK293 nonspecific activity of TRPC6 inhibitors. shares compounds with TRPC6 inhibitor. parental HEK293 membrane potential dye fluorescence. membrane potential signal change, % at 10 µM. 920 compounds, 60% hits;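 active = membrane potential signal shifting up or down by more than 3 SD of buffer-only wells, on both duplicate plates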
HEK293 MPD ctr-2 = parental HEK293 nonspecific activity of TRPC6 modulators; shares compounds with TRPC6 inhibitor; AID 488924; membrane potential signal change, % at 10 µM; membrane potential dye fluorescence; 2,400 compounds, 51% hits;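 active = membrane potential signal moves up or down beyond 5 SD from buffer-only wells, on both duplicate plates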
HEK293 MPD ctr 2-2 = second check of TRPC6 modulator effects in parental HEK293 cells | membrane potential dye fluorescence; after compound, maximal acetylcholine stimulation | AID 488926 | inhibition, % at 10 µM | shares compounds with TRPC6 inhibitor | 2,400 compounds, 14% hits;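 active = membrane potential signal drops by more than 5 SD from the mean control signal, in both duplicate plates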;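 also: plate controls were acetylcholine ECmax control wells for no effect and buffer only wells for full effect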
TRPC4/MOR mod = mouse TRPC4 off-target activity of TRPC6 modulators. shares compounds with TRPC6 inhibitor. HEK293 TRPC4/mu-opioid, membrane potential fluorescence. percent change from control (negative = decrease, positive = increase), % at 10 µM. 2,400 compounds, 69% hits;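 active = membrane potential signal moved up or down beyond 5 SD of buffer control wells, in both duplicate plates, actives on both sides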;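 also: plate controls were assay buffer wells for no effect and DAMGO maximal-effect wells for full effect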
TRPC4 ctr inh 2 = mouse TRPC4 off-target activity of TRPC6 modulators, second screen; HEK293 TRPC4/mu-opioid, membrane potential dye fluorescence; stimulated with maximal-effect DAMGO; inhibition, % at 10 µM; 2,400 compounds, 55% hits; shares compounds with TRPC6 inhibitor;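 active = drop in membrane potential signal beyond 5 SD of the control wells in both duplicate plates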;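 also: TRPC4 counter screen for TRPC6 hits run under conditions tuned for TRPC6 not TRPC4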
TRPC6 inh conf = confirmation of mouse TRPC6 inhibitors; inhibition, % at 10 µM; AID 488960; shares compounds with TRPC6 inhibitor; HEK293-TRPC6, membrane potential dye, ACh-evoked depolarization; 3,300 compounds, 43% hits;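 active = fluorescence ratio falls more than 5 SD below the full-stimulation control mean, in both duplicate runs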;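 also: integrated fluorescence ratio of peak minus minimum over baseline after agonist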
TRPC6 act conf = confirmation of mouse TRPC6 activators | shares compounds with TRPC6 inhibitor | HEK293-TRPC6 membrane potential dye fluorescence, FDSS | activation, % at 10 µM | 2,800 compounds, 11% hits;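 active = ratio signal rise beyond 5 SD above unstimulated control wells' mean, seen in both duplicate runs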;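 also: plate controls were buffer EC0 wells for no effect and acetylcholine ECmax response for full effect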
* = called active by the depositor; i = inactive; u = inconclusive; x = not tested or not shown. In the library only some 2.5% were active in any assay of this set; here they are far more common.

SMILES	TRPC4 PAM	TRPC6 inhibitor	TRPC4 agonist	TRPC6 activator	DSG3 Ab inh	TRPC4 inh	HEK293 MPD ctr-2	HEK293 MPD ctr 2-2	TRPC4/MOR mod	TRPC4 ctr inh 2	TRPC6 inh conf	TRPC6 act conf	others
CN1CCN(c2ccccc2NC(=O)c2cc3ccccc3o2)CC1	i	-13*	i	i	101	i	x	x	x	x	72%*	i	TRPC4 sel inh 2=25%*;TRPC4 spec=-22%*;HEK293 MPD ctr 2-1=i;HEK293 MPD ctr-1=-212%*
CCC(C(=O)NC1CCCCC1)n1c(SCc2ccccc2F)nc2ccncc21 (configuration not stated)	i	-5.2*	i	i	105	i	i	i	i	i	i	i
COc1ccc([C@@H]2[C@@H](C(=O)C(C)(C)C)N3N=Cc4ccccc4[C@@H]3C23C(=O)OC(C)(C)OC3=O)cc1OC	i	i	i	i	106	i	x	x	x	x	x	x
COc1ccc(OC)c(CCNC(=O)CN2C(=O)COc3ccc(S(=O)(=O)N4CCOCC4)cc32)c1	i	i	i	i	113	i	x	x	x	x	x	x
O=C(Nc1cc2c3c(c1)C1CCCC1CN3CC1CCCC21)c1ccccc1 (configuration not stated)	i	-5.9*	i	i	u	i	-70%*	i	-16%*	i	i	i
CCN(CC)CCC/C(=N\O)C(O)(c1ccccc1)c1ccccc1	i	-9.4*	i	i	101	i	x	x	x	x	88%*	i	TRPC4 sel inh 2=i;TRPC4 spec=0.0%*;HEK293 MPD ctr 2-1=-37%*;HEK293 MPD ctr-1=i
COc1ccc(C(=O)C(c2ccccc2)N2CCOCC2)cc1 (configuration not stated)	i	i	i	i	123	i	x	x	x	x	x	x
O=c1[nH]c(CN2CCN(C/C=C/c3ccccc3)CC2)nc2cc(Cl)ccc12	i	-5.3*	i	i	106	i	i	i	8.5%*	44%*	i	i
CC(C)(C)c1ccc(S(=O)(=O)N2CCC(CO)(CC3CCCCO3)CC2)cc1 (configuration not stated)	i	-5.8*	i	i	104	i	i	i	17%*	i	i	x
Cc1cc(C)nc(NS(=O)(=O)c2ccc(NC(=O)CSc3nc(-c4ccccc4)c(C#N)c(=O)[nH]3)cc2)n1	i	i	i	13*	99	i	i	i	10%*	i	i	81%*
O=C(/C=C/c1ccc(N2CCC(c3ccccc3)=N2)cc1)c1ccccc1	i	i	i	15*	x	i	350%*	i	80%*	i	i	46%*
COc1ccc2c(c1)c1c3n2CCN(C)C3=NCC1	i	-13*	i	i	102	i	-290%*	90%*	-44%*	46%*	58%*	i
Cc1ccc2nc(C)cc(N3CCOCC3)c2c1	i	-11*	i	i	100	i	-300%*	96%*	-45%*	69%*	75%*	i
COc1ccc(C(C(=O)NCCC(C)C)N(CCN2CCOCC2)C(=O)Cn2nnc3ccccc32)c(OC)c1 (configuration not stated)	i	i	i	28*	98	i	484%*	i	86%*	i	i	298%*
COc1ccc(-c2nnc3sc(-c4ccccn4)nn23)cc1	i	i	i	i	x	i	x	x	x	x	x	x
CCCCCOc1ccc(/C(C)=N/NC2=NCCN2)cc1	i	i	i	i	132	i	x	x	x	x	x	x
CN1CCC23c4ccccc4NC1C21CCN(C)C3Nc2ccccc21	i	i	i	i	100	i	x	x	x	x	x	x
COc1ccc(C(=O)Nc2ccc3[nH]ccc3c2)cc1	i	i	i	i	107	i	x	x	x	x	x	x
Cc1nc(=S)c2ccccc2[nH]1	i	i	i	i	103	i	x	x	x	x	x	x
CC1(C(O)(C#CC[N+]2(C)CCCCC2)c2ccccc2)CCCC1 (configuration not stated)	i	-11*	i	i	94	i	x	x	x	x	107%*	i	TRPC4 sel inh 2=i;TRPC4 spec=i;HEK293 MPD ctr 2-1=-26%*;HEK293 MPD ctr-1=i
O=C(Nc1nc(-c2ccc(S(=O)(=O)N3CCCC3)cc2)cs1)c1ccco1	i	i	i	i	91	i	x	x	x	x	x	x
CCCC(C(=O)Nc1ccc(S(=O)(=O)Nc2nccs2)cc1)c1ccccc1 (configuration not stated)	x	x	x	x	102	x	x	x	x	x	x	x
COc1ccc(NCc2nnc(SCC(=O)Nc3cccc(C)c3)o2)cc1	i	-6.3*	i	i	106	i	i	i	i	i	i	i
O=C(CN1CCN(c2ccc(F)cc2)CC1)Nc1nccs1	i	i	i	i	95	i	x	x	x	x	x	x
O=C(CNC(=O)Cc1ccccc1)N=Nc1c(O)[nH]c2ccccc12	i	i	i	i	x	i	x	x	x	x	x	x
CCOC(=O)c1c(CN2CCCCC2)n(C)c2cc(Br)c(O)cc12	i	i	i	i	99	i	x	x	x	x	x	x
